Legend:
Salmonella typhimurium [1] = test: Genotoxicity in Salmonella typhimurium TA-1538 after 2 days by Ames test relative to control; type: toxicity, organism-based; conditions: salmonella enterica subsp. enterica serovar typhimurium, 48 h
In short: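 Compounds were tested at 1, 10, 100 and 500 μg, added in Me2SO to top agar. His+ revertant colonies were counted after 2 days at 37 °C and compared with Me2SO-only plates.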

Salmonella typhimurium [2] = test: Genotoxicity in Salmonella typhimurium TA-1538 after 2 days by Ames test in presence of C57BL/6J mouse liver S9 fraction relative to control; type: toxicity, organism-based; conditions: salmonella enterica subsp. enterica serovar typhimurium, s9, 48 h
[3] = Drug level in ventricular arrthymia patient urine treated with lidocaine at 1.4 mg/min, iv administered for 36 hrs measured after 30 hrs measured after 30 hrs; type: ADME, organism-based; conditions: human, in vivo
In short: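 Aliquots were analysed immediately after collection by CIMS stable isotope dilution with deuterated analogues as internal standards. Analysis was run before and after TiCl3 reduction of the urine.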

[4] = Plasma concentration in ventricular arrthymia patient at 1.4 mg/min, iv administered for 36 hrs measured after 30 hrs; type: ADME, organism-based; conditions: human
[5] = Drug level in po dosed human urine treated with lidocaine; type: ADME, organism-based; conditions: in vivo
In short: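 Analysed by chemical-ionization MS stable isotope dilution, with deuterated N-hydroxy analogues as internal standards. Samples were measured before and after TiCl3 reduction. Released 2,6-dimethylaniline was followed by m/e 122/124 ratios and by GC-CIMS selected ion monitoring. Values are given as % of dose.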

Mus musculus = organism: Mus musculus; test: Carcinogenic activity in Swiss albino mouse; type: toxicity, organism-based; conditions: in vivo

Row | Drug excretion [3] | concentration at 30 h [4] | Drug excretion [5] | Structure (SMILES) | Activity (Salmonella typhimurium [1]) | Activity (Salmonella typhimurium [2]) | Activity (Mus musculus)
1 | metabolite_detected | 680 ng/mL | metabolite_detected | CCNCC(=O)Nc1c(C)cccc1C | Non-toxic | Non-toxic | –
2 | – | – | – | Cc1cccc(C)c1N | Non-toxic | Non-toxic | –
3 | – | – | – | CCN(CC)CC(=O)N(O)c1c(C)cccc1C | Non-toxic | Non-toxic | Non-toxic
4 | – | – | – | CCNCC(=O)N(O)c1c(C)cccc1C | Non-toxic | Non-toxic | Non-toxic
5 | metabolite_detected | – | metabolite_detected | [2H]C([2H])(C)N(CC)CC(=O)Nc1c(C)cccc1C | – | – | –
6 | metabolite_detected | – | metabolite_detected | [2H]C([2H])(NCC)C(=O)Nc1c(C)cccc1C | – | – | –
7 | – | – | – | [2H]C([2H])(C)N(CC(=O)N(O)c1c(C)cccc1C)C([2H])([2H])C | – | – | Non-toxic
8 | metabolite_detected | – | metabolite_detected | Cc1cccc(C)c1NO | Non-toxic | Non-toxic | Non-toxic
9 | – | – | – | [2H]C([2H])([2H])CNCC(=O)N(O)c1c(C)cccc1C | – | – | Non-toxic
10 | – | – | – | Cc1cccc(C)c1N(O)C(=O)CCl | – | – | Non-toxic
11 | metabolite_detected | 3100 ng/mL | metabolite_detected | CCN(CC)CC(=O)Nc1c(C)cccc1C [LIDOCAINE] | – | – | –
